Measurements as given in ChEMBL document CHEMBL3393034, “Discovery of piperidine ethers as selective orexin receptor antagonists (SORAs) inspired by filorexant” (Bioorg Med Chem Lett, 2015).
≈ marks a conversion by molar mass, not a printed value. Calls of active or inactive are those of the source. No cut-off for these calls is given here.

Legend:
[1] = molecular target: T1, Orexin receptor type 2 (Homo sapiens, UniProt O43614); assay: Antagonist activity at human OX2R by radioligand displacement assay
T1 sequence (O43614 whole entry): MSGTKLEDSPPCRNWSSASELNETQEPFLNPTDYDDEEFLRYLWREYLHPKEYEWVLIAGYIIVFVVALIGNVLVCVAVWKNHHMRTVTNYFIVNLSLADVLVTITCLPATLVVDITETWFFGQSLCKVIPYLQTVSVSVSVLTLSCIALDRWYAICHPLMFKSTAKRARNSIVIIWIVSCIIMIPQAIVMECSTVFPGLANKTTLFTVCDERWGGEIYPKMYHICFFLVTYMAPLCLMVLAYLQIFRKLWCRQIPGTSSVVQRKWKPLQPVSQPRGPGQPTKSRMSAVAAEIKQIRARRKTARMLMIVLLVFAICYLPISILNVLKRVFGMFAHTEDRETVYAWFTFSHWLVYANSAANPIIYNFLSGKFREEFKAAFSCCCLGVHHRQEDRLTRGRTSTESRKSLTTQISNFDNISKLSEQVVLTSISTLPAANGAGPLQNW
Summary of the method: (§1)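 Radioligand-displacement binding assay at the human orexin receptor; affinity expressed as Ki; data for racemates unless otherwise noted.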

[2] = species: Homo sapiens; assay: Selectivity ratio of Ki for human OX1R to Ki for human OX2R
Summary of the method: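 Selectivity index for OX2R over OX1R, calculated from radioligand-displacement binding Ki values at the two human receptors.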

[3] = molecular target: T2, Orexin/Hypocretin receptor type 1 (Homo sapiens, UniProt O43613); assay: Antagonist activity at human OX1R by radioligand displacement assay; summary of the method: as §1
T2 sequence (O43613 whole entry): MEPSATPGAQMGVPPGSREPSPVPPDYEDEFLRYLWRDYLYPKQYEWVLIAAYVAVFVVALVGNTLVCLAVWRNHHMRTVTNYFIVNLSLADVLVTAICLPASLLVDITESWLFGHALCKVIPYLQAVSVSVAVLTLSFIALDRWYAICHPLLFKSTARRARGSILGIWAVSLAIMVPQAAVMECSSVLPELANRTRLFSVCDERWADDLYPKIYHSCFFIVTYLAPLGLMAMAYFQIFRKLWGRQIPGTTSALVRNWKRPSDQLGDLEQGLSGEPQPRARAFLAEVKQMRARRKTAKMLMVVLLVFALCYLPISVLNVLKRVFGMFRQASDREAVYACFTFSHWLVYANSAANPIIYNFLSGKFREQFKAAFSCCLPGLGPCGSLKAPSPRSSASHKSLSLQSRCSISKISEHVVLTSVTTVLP

[4] = AUC in Sprague-Dawley rat at 10 mg/kg, po; assay type: ADME, organism-based; set-up: dose 10 mg/kg, route oral; conditions: plasma
Summary of the method: (§2)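 Sprague–Dawley rats were dosed intravenously at 2 mg/kg and orally at 10 mg/kg. Readouts were clearance (mL/min/kg), terminal half-life, plasma AUC (µM•h) and oral bioavailability (%).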

[5] = Fraction unbound in human plasma; assay type: ADME, cell-free
[6] = molecular target: T2, Orexin/Hypocretin receptor type 1; assay: Antagonist activity at human OX1R by FLIPR assay
Summary of the method: (§3)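 Functional FLIPR readout in CHO cells engineered to overexpress the human orexin receptor; antagonism expressed as IC50.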

[7] = tested on: Rattus norvegicus; assay: Effect on sleep-wake cycle in rat assessed as change in active wake at 30 mg/kg, po after 30 mins relative to vehicle-treated control; assay type: functional, organism-based; set-up: dose 30 mg/kg
Summary of the method: (§4)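 EEG-telemetry in rats, 30 mg/kg oral versus vehicle (20% vitamin E TPGS). Dosing was at 09:00 in the active phase (ZT 17:00, 7 h before lights on), recorded from 30 min pre-dose to 2 h post-dose. Active wake, light, delta and REM sleep were scored as means in 10-min bins. Balanced crossover over 3 consecutive days, N=6.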

[8] = molecular target: T1, Orexin receptor type 2; assay: Antagonist activity at human OX2R by FLIPR assay; summary of the method: as §3
[9] = Plasma protein binding in rat; assay type: ADME, cell-free; conditions: read-out: PPB (converted)
[10] = Half life in beagle dog at 0.125 mg/kg, iv; assay type: ADME, organism-based, Canis lupus familiaris; set-up: dose 0.125 mg/kg, route intravenous; conditions: in vivo
Summary of the method: (§5)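 Beagle dogs were dosed intravenously at 0.125 mg/kg and orally at 3 mg/kg. Readouts were clearance (mL/min/kg), terminal half-life, and oral AUC (µM•h), Cmax (µM), Tmax (h) and bioavailability (%).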

[11] = Lipophilicity, log D of the compound by HPLC analysis; assay type: physicochemical
[12] = Clearance in Sprague-Dawley rat at 2 mg/kg, iv; assay type: ADME, organism-based; set-up: dose 2 mg/kg, route intravenous; conditions: in vivo; summary of the method: as §2
[13] = Cmax in beagle dog at 3 mg/kg, po; assay type: ADME, organism-based, Canis lupus familiaris; set-up: dose 3 mg/kg, route oral; conditions: in vivo; summary of the method: as §5
[14] = AUC in beagle dog at 3 mg/kg, po; assay type: ADME, organism-based, Canis lupus familiaris; set-up: dose 3 mg/kg, route oral; conditions: plasma; summary of the method: as §5
[15] = tested on: Rattus norvegicus; assay: Effect on sleep-wake cycle in rat assessed as increase in REM sleep at 30 mg/kg, po after 30 mins relative to vehicle-treated control; assay type: functional, organism-based; set-up: dose 30 mg/kg; summary of the method: as §4
[16] = Cmax in Sprague-Dawley rat at 30 mg/kg, po; conditions: in vivo
[17] = Oral bioavailability in Sprague-Dawley rat at 10 mg/kg; assay type: ADME, organism-based; conditions: in vivo; summary of the method: as §2
[18] = Clearance in beagle dog at 0.125 mg/kg, iv; assay type: ADME, organism-based, Canis lupus familiaris; set-up: dose 0.125 mg/kg, route intravenous; conditions: in vivo; summary of the method: as §5
[19] = Aqueous solubility of the compound at pH 7; assay type: physicochemical; conditions: aqueous medium
[20] = Drug uptake in rat CSF at 30 mg/kg, po after 30 mins; assay type: ADME, organism-based; set-up: dose 30 mg/kg, route oral; conditions: cerebrospinal fluid, read-out: Drug uptake
Summary of the method: (§6)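 Rats received a single 30 mg/kg oral dose. Receptor occupancy, plasma level and CSF level were determined at t = 30 min.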

[21] = tested on: Rattus norvegicus; assay: Effect on sleep-wake cycle in rat assessed as increase in delta sleep at 30 mg/kg, po after 30 mins relative to vehicle-treated control; assay type: functional, organism-based; set-up: dose 30 mg/kg; summary of the method: as §4
[22] = Oral bioavailability in Sprague-Dawley rat at 30 mg/kg; conditions: in vivo
[23] = Tmax in beagle dog at 3 mg/kg, po; assay type: ADME, organism-based, Canis lupus familiaris; set-up: dose 3 mg/kg, route oral; conditions: in vivo; summary of the method: as §5
[24] = Fraction unbound in rat plasma; assay type: ADME, cell-free
[25] = Plasma concentration in rat at 30 mg/kg, po after 30 mins; assay type: ADME, organism-based; set-up: dose 30 mg/kg, route oral; summary of the method: as §6
[26] = AUC in Sprague-Dawley rat at 30 mg/kg, po; conditions: plasma
[27] = tested on: Rattus norvegicus; assay: Ex vivo receptor occupancy of OX2R in rat at 30 mg/kg, po after 30 mins; assay type: functional; summary of the method: as §6
[28] = Aqueous solubility of the compound at pH 2; assay type: physicochemical; conditions: aqueous medium
[29] = Oral bioavailability in beagle dog at 3 mg/kg; assay type: ADME, organism-based, Canis lupus familiaris; conditions: in vivo; summary of the method: as §5
[30] = Plasma protein binding in human; assay type: ADME, cell-free; conditions: read-out: PPB (converted)
[31] = Half life in Sprague-Dawley rat at 2 mg/kg, iv; assay type: ADME, organism-based; set-up: dose 2 mg/kg, route intravenous; conditions: in vivo; summary of the method: as §2
[32] = tested on: P-gp; assay: Binding affinity to human P-gp assessed as apparent passive permeability; assay type: ADME; conditions: not told
[33] = Tmax in Sprague-Dawley rat at 30 mg/kg, po; conditions: in vivo

CC1CCC(Oc2cc(C(F)(F)F)nc3ccccc23)CN1C(=O)c1ccccc1-n1nccn1 (racemic)
Ki [1]: 149 nM

Cc1ccc(-n2nccn2)c(C(=O)N2CCCC(Oc3ccc(F)c(C)c3)C2)c1 (stereo unspecified)
Ratio Ki [2]: 2
Ki [3]: 106 nM
Ki [1]: 55 nM

CC1CCC(Oc2c(Br)cnc3ccccc23)CN1C(=O)c1ccccc1-n1nccn1 (racemic)
Ki [1]: 180 nM

CC1CCC(Oc2ccnc3c(Cl)cccc23)CN1C(=O)c1ccccc1-n1nccn1 (racemic)
Ratio Ki [2]: 567
Ki [3]: 510 nM
Ki [1]: 0.9 nM

C[C@@H]1CC[C@@H](Oc2ccnc3c(F)cccc23)CN1C(=O)c1ccccc1-c1cccnc1
Ratio Ki [2]: 302
Ki [3]: 19000 nM
Ki [1]: 63 nM

CC1CCC(Oc2cccc3cccnc23)CN1C(=O)c1ccccc1-n1nccn1 (racemic)
Ratio Ki [2]: 78
Ki [3]: 760 nM
Ki [1]: 9.8 nM

Cc1ccc(-n2nccn2)c(C(=O)N2C[C@H](Oc3cccc4ccccc34)CC[C@H]2C)c1 (relative stereo)
Ratio Ki [2]: 13
Ki [3]: 13 nM
Ki [1]: 1 nM

CC1CCC(Oc2ccnc3c(Br)cccc23)CN1C(=O)c1ccccc1-n1nccn1 (racemic)
Ratio Ki [2]: 423
Ki [3]: 1100 nM
Ki [1]: 2.6 nM

CC1CCC(Oc2ccnc3ccc(Br)cc23)CN1C(=O)c1ccccc1-n1nccn1 (racemic)
Ratio Ki [2]: 90
Ki [3]: 470 nM
Ki [1]: 5.2 nM

CC1CCC(Oc2cccc3cnccc23)CN1C(=O)c1ccccc1-n1nccn1 (racemic)
Ratio Ki [2]: 55
Ki [3]: 415 nM
Ki [1]: 7.5 nM

CC1CCC(Oc2cccc3ncccc23)CN1C(=O)c1ccccc1-n1nccn1 (racemic)
Ratio Ki [2]: 202
Ki [3]: 1030 nM
Ki [1]: 5.1 nM

C[C@@H]1CC[C@@H](Oc2ccnc3c(F)cccc23)CN1C(=O)c1ccccc1-n1nccn1
AUC [4]: 3.9 µM·h
fraction unbound [5]: 0.03
IC50 [6]: 3910 nM
Activity [7]: Active
IC50 [8]: 18 nM
fraction unbound [9]: 0.04
half-life [10]: 42 min
logD [11]: 2.35
clearance [12]: 22.5 mL/min/kg
Cmax [13]: 5.65 µM
AUC [14]: 16 µM·h
Activity [15]: Active
Cmax [16]: 15.7 µM
bioavailability [17]: 19%
clearance [18]: 6.2 mL/min/kg
solubility [19]: 161 µM (≈ 69.5 µg/mL)
concentration at 0.5 h [20]: 0.339 µM
Activity [21]: Active
bioavailability [22]: 50%
Tmax [23]: 22.8 min
fraction unbound [24]: 0.03
concentration at 0.5 h [25]: 9.5 µM
AUC [26]: 30.1 µM·h
Occ [27]: 72%
solubility [28]: 182 µM (≈ 78.5 µg/mL)
bioavailability [29]: 60%
Ki [3]: 965 nM
Ki [1]: 0.6 nM
fraction unbound [30]: 0.029
half-life [31]: 24 min
Papp [32]: 34 ×10⁻⁶ cm/s
Tmax [33]: 30 min

COc1cnc(O[C@@H]2CC[C@@H](C)N(C(=O)c3ccccc3-n3nccn3)C2)c2ccccc12
Ki [3]: 0.41 nM
Ki [1]: 0.24 nM

Cc1ccc(-c2ncccn2)c(C(=O)N2C[C@H](COc3ccc(F)cn3)CC[C@H]2C)c1 [FILOREXANT]
IC50 [6]: 16 nM
IC50 [8]: 17 nM
Ratio Ki [2]: 9
Ki [3]: 2.9 nM

Cc1ccc(-n2nccn2)c(C(=O)N2CCCC(COc3ccc(F)c(C)c3)C2)c1 (stereo unspecified)
Ratio Ki [2]: 0.6
Ki [3]: 5.5 nM
Ki [1]: 8.9 nM

C[C@@H]1CC[C@@H](Oc2ccnc3c(F)cccc23)CN1C(=O)c1ccccc1-c1ncccn1
Ratio Ki [2]: 1500
Ki [3]: 1200 nM
Ki [1]: 0.8 nM

O=C(c1ccccc1-n1nccn1)N1CCC(F)(F)[C@@H](Oc2ccc3ccccc3n2)C1
Ki [3]: 1.3 nM
Ki [1]: 521 nM

C[C@@H]1CC[C@@H](Oc2nccc3ccccc23)CN1C(=O)c1ccccc1-n1nccn1 (relative stereo)
Ki [1]: 0.3 nM

C[C@@H]1CC[C@@H](Oc2ccnc3c(F)cccc23)CN1C(=O)c1ccccc1N(C)C
Ki [1]: 370 nM

CC1CCC(Oc2ccnc3c(F)cccc23)CN1C(=O)c1ccccc1-n1nccn1 (racemic)
Ki [3]: 910 nM
Ki [1]: 1.3 nM

CC1CCC(Oc2cccc3ccncc23)CN1C(=O)c1ccccc1-n1nccn1 (racemic)
Ratio Ki [2]: 97
Ki [3]: 900 nM
Ki [1]: 9.3 nM

Cc1ccc(-n2nccn2)c(C(=O)N2CCCC(Oc3cccc4ccccc34)C2)c1 (stereo unspecified)
Ratio Ki [2]: 0.5
Ki [3]: 9 nM
Ki [1]: 18 nM

Cc1cc(OC2CCC(C)N(C(=O)c3ccccc3-n3nccn3)C2)c2ccccc2n1 (racemic)
Ratio Ki [2]: 125
Ki [3]: 3600 nM
Ki [1]: 28.9 nM

CC1CCC(Oc2ccnc3ccccc23)CN1C(=O)c1ccccc1-n1nccn1 (racemic)
Ratio Ki [2]: 397
Ki [3]: 2700 nM
Ki [1]: 6.8 nM
